Test results as given in the EternaBench riboswitch data.

Tested on: MS2 coat protein
Test: apparent Kd, MS2 coat protein; higher = weaker binding; RNA-MaP array; FMN 200 µM where present
Outline: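 Binding was read on Illumina sequencing-chip clusters where stalled E. coli RNA polymerase had transcribed each design. A titration of SNAP-549-labelled MS2 coat protein began at 0.7 or 1.5 nM and doubled to 3 µM, once without ligand and once with constant ligand, in 100 mM Tris-HCl pH 7.5, 80 mM KCl, 4 mM MgCl2, BSA, DTT, yeast tRNA and Tween-20. The apparent Kd is the median of filtered per-cluster binding-curve fits, based on green signal normalised to red-channel RNA signal and control-cluster median Fmax.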

[1] = designed as: OFF switch for flavin mononucleotide, no ligand
[2] = ligand present: flavin mononucleotide, designed as: OFF switch for flavin mononucleotide
[3] = designed as: ON switch for flavin mononucleotide, no ligand
[4] = ligand present: flavin mononucleotide, designed as: ON switch for flavin mononucleotide

Row | Sequence | apparent Kd [1] | apparent Kd [2] | apparent Kd [3] | apparent Kd [4]
1 | AAUAUGUUGCAGAAGGUUAUUUUUAUAACGAUCCACUUGACAUGAGGAUCACCCAUGUAAUUGUUGAAGGAUAUGCAAUAUAUU | 6.79 nM | 7.11 nM |  | 
2 | AAAUUAAGAAGAGGAUAUUGACAUGAGGAUCACCCAUGUAUUUGGGAGUGUUUACUGAAUUCUUACGAGAAGGCUUACGAAAUU | 221 nM | 212 nM |  | 
3 | GUAUCUUACCGAGGAUAUUUACGAUUAGUGUAGACAUGAGGAUCACCCAUGUGGCCUUAGUCACGGGAGAAGGCGGUUUGAUAC |  |  | 233 nM | 59 nM
4 | UAUAUAUAGUAAGGAUAUGUAUUAAUAUUAUAAACAGAAGGUACUGACAUGAGGAUCACCCAUGUUUUAGUGUGGGCAUGUAGA | 87.6 nM | 128 nM |  | 
5 | GUAGAGUCAGGAUAUACAGAAAGUGGCUGGAAAACAGUGGCACAUGAGGAUCACCCAUGUAGAAGGGACUCUAC | 89.4 nM | 215 nM |  | 
6 | UCGGCGCGAGGAUAUACGUUUGCGCGUUUUCGUUUUCGCGUACAUGAGGAUCACCCAUGUAGAAGGCGCGCCGC | 16.6 nM | 32.1 nM |  | 
7 | GUCAGCUCGUGAGGAUAUACAUCACUGCUUCGGCAGUGUAUUAAAUCCACAUGAGGAUCACCCAUGUAGAAGGCACGAGCUGAU | 16.7 nM | 31 nM |  | 
8 | UCGUAUACACAAGGAUAUCAAUGAUUUGUGGAUCCUACAUGAGGAUCACCCAUGUUUUUAUAUUUUGAGAAGGUGUAGUGUCUU |  |  | 417 nM | 608 nM
9 | GCCUUAUCUGUCAGGAUAUACAAUUUUUUUUUUUUGUAGAAGGGACAUGAGGAUCACCCAUGUACAUUACAUUG | 34 nM | 57.9 nM |  | 
10 | GCGAUUUUGUAAGGAUAUACACGAGUUUUAAGUGUAGAAGGUACUUACAUGAGGAUCACCCAUGUAUUAAUGUUUAAUAGUCGC |  |  | 8.5 nM | 6.84 nM
11 | GUAGCACAUGAUUUACAUGAGGAUCACCCAUGUAACAUGGGUAAGGAUAUUGAUGUGAAGUUAAUCAAGAAGGUACUAUGCUAC |  |  | 9.65 nM | 6.35 nM
12 | UAUUUAUAGCAAGGAUAUGAUUAUUAUUAUUUAUCAGAAGGUGCACAUGAGGAUCACCCAUGUUUUAUAAUUUGUAAUUUAAUU | 55.6 nM | 21.8 nM |  | 
13 | CGAGUCGGUUGCCCUGCAGUACAUGAGGAUCACCCAUGUCGGAGAAGGUGCACAAAGGAAUCGGGCAAGGAUAUCCGGCGUGAA | 8.21 nM | 7.98 nM |  | 
14 | UCAUUUAUCACAGGAUAUAUUAGUAUACAGUUGUUUGGUUAUUACAUAUUAAUAGAAGGGUGGAACAUGAGGAUCACCCAUGUA |  |  | 616 nM | 282 nM
15 | CUCUAUCAUGUAGGAUAUGCGUGUCGAAGCUAUGCAGAAGGACAUGAGGAUCACCCAUGUCUUACUGUCUGCGGACGGACAGGG | 22.4 nM | 53.9 nM |  | 
16 | AGAAUAAACCAGAAGGCGUAGAUACAUGAGGAUCACCCAUGUAUACUUGCGAGGAUAUGGAUGAUUCAAGUGCGUUUCGUAGCA |  |  | 6.06 nM | 4.23 nM
17 | AAUGGCGUGAUAACGCUAAUUACAACAUGAGGAUCACCCAUGUAGGAUAUCCUACCGAAAUGGUAGGAGAAGGACAAGCAAUGA | 30.4 nM | 23.5 nM |  | 
18 | GUGCAGAUGUAAGGAUAUCGACUGGAUAACAGUCGAGAAGGUACAUGAGGAUCACCCAUGUAAAUGAAAGAUAAUAAACUGCAC | 14.4 nM | 24.9 nM |  | 
19 | GGAUAGGACAGAGGAUAUACGUGCUAGAGAAACUAGCAAAAUUUCCUCACAUGAGGAUCACCCAUGUAGAAGGCUGUCCUAUCG | 14.5 nM | 543 nM |  | 
20 | UAUUCAUACGAAGGAUAUGGUUACAUGAGGAUCACCCAUGUAUGUAUAUUGAUCUAGUUAUUUAACCAGAAGGUCGGGUGUAAA | 57.3 nM | 91.3 nM |  | 
